Most compounds without a hit are left out; they make up all but 5.4% or so of the library.
PostGolgi ctrl: growth of the yeast control strain, post-Golgi counter-screen. efflux-deficient yeast background strain, growth absorbance A615, 16 h. inhibition, % at 10 µM. 98,000 tested, 5% active. AID 738
HePTP inhibitor: human HePTP phosphatase inhibition; P35236; recombinant HePTP phosphatase activity, OD absorbance; inhibition, % at 20 µM; 110,000 tested, 0.64% active; in the data active = inhibition above about 50%;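 also: plate controls were vehicle for no effect and reference inhibitor for full effect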
Ecoli tolC: E. coli tolC mutant growth inhibition | E. coli BW25113 tolC mutant growth, OD615 | growth inhibition, % at 10 µM (by protocol) | 65,000 tested, 2.2% active;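 active = growth inhibition at or above a cutoff equal to the mean over every tested compound plus 3 SD, cut at about 60% in these data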;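 also: growth measured after 20 h incubation at 37 °C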
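Doses: one dose of 10 µM final / Material: E. coli BW25113 ΔtolC::kan, tolC deletion mutant strain / Buffer or medium: LB with kanamycin 50 µg/mL / Evaluation: percent growth inhibition / Detection: optical density read at 615 nm / Incubation: 37 °C, 20 h exposure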
Ecoli WT expand: blocks growth of wild type E. coli BW25113; growth inhibition, % at 100 µM; 98,000 tested, 0.15% active; OD600 absorbance; AID 710;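 active = growth inhibition above about 50% at one test dose, limit read from the data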;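 also: growth measured after 20 h incubation at 37 °C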
PostGolgi yeast: growth inhibition of a yeast mutant, post-Golgi transport screen; post-Golgi transport phenotypic cell assay; inhibition, % at 10 µM; 98,000 tested, 0.9% active;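 also: yeast cells grown in 1536-well plates; yeast grown about 18 h at 30C before absorbance read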
PLAP act: activates human placental alkaline phosphatase. purified PLAP enzyme, luminescent substrate read-out; stronger effect = higher value. 96,000 tested, 1.2% active. P05187. activation fold at 20 µM; in the data active = activation fold above about 2
Target sequence (P05187 whole entry, looked up): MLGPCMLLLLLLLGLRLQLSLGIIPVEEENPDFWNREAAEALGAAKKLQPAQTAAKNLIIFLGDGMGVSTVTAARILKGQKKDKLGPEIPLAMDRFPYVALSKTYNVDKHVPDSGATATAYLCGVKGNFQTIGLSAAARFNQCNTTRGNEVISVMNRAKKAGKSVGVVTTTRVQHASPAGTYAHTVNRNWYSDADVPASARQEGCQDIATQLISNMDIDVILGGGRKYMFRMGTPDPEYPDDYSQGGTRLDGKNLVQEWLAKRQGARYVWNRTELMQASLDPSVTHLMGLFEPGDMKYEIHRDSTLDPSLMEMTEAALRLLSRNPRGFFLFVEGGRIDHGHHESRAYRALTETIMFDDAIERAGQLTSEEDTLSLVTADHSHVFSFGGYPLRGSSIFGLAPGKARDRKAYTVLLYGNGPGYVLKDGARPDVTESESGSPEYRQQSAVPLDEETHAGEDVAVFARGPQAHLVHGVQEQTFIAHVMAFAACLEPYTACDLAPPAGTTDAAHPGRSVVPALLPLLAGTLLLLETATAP
The depositor's hits bear a star; . = no result given. Rule as the data show it, unless noted: active = inhibition above about 30%; inactive = the rest.

SMILES | PostGolgi ctrl | HePTP inhibitor | Ecoli tolC | Ecoli WT expand | PostGolgi yeast | PLAP act
CC(=O)Nc1c(O)nc(SCC(=O)Nc2ccc(C(C)=O)cc2)[nH]c1=O | 10 | -1 | -10 | 4 | 4 | 1.2
CCCc1nc(N)c(C#N)c(-c2ccco2)c1CC | 26 | 8 | 5 | -1 | 24 | 0.8
CCCCCCOC(=O)Sc1nc2ccccc2o1 | 9 | 4 | 9 | 2 | 34* | 1.1
OC(CN1CCN(Cc2ccc3c(c2)OCO3)CC1)c1c[nH]c2ccccc12 (stereo not drawn) | 5 | . | . | 14 | -4 | 0.9
Cc1ccccc1OCCCCn1cnc2ccccc21 | 36* | . | . | 12 | 5 | 1.2
Cc1onc(-c2ccccc2)c1C(=O)Nc1sc2c(c1C#N)CCC2 | 44* | -2 | 70* | -1 | 3 | 1
Cn1c(=O)c2c(SCc3cccnc3)nc(CC(C)(C)C)nc2n(C)c1=O | 54* | -10 | 97* | -18 | 6 | 1.5
CCOC(=O)C1CCN(C(=O)c2c(-c3c(Cl)cccc3Cl)noc2C)CC1 | 8 | -4 | -13 | -7 | 33* | 1.6
N#Cc1cc2c(nc1SCc1cccnc1)CCC2 | 4 | 12 | 6 | 10 | 6 | 0.8
Cc1cc(C)n2nc(SCc3nnc(SCc4ccccc4)s3)nc2n1 | 39* | . | . | 0 | 6 | 1.2
CCOc1ccc(-c2nnn(CC(=O)NCc3ccc(OC)cc3)n2)cc1OCC | -6 | -1 | -17 | -6 | 21 | 0.8
Cc1cc(N2CCN(C(=O)c3ccco3)CC2)n2ncnc2n1 | . | . | -27 | . | . | .
Cn1cc(Br)c(C(=O)NNC(=O)c2cccc(Br)c2)n1 | 3 | . | . | 6 | 14 | 2.3*
N#CC(C(=O)C12CC3CC(CC(C3)C1)C2)c1nc2ccccc2[nH]1 (stereo not drawn) | 74* | 1 | 48 | -16 | -6 | 1.1
COc1cccc(-c2nnc(NC(=O)C(C)C)o2)c1 | -2 | . | . | 9 | -11 | 0.9
COc1ccc(C(=O)OCCNC(=O)c2c(Cl)nc3ccccn23)cc1 | 36* | -5 | 16 | 7 | 6 | 1.1
Cc1ccc(/C=C/C(=O)c2c(C)nc3ccccn23)cc1 | 33* | . | . | -7 | -2 | 1
Cc1nc2c(sc3nc(C)c(C)c(C)c32)c(=O)o1 | . | 31 | . | . | . | .
CCOC(=O)N1CCN(C(=O)CSCc2ccc(Cl)cc2)CC1 | 36* | . | . | -1 | 2 | .
COc1ccc(S(=O)(=O)NNC(=O)c2ccc([N+](=O)[O-])cc2)cc1 | . | 7 | . | . | . | .
CC(C)OC(=O)c1cc(C(=O)c2cc(F)ccc2O)coc1=N | 6 | . | . | 4 | 2 | 1.5
C=CC(O)(C#CCN(CC)CC)c1ccccc1 (stereo not drawn) | 9 | 4 | 3 | 1 | -3 | 1.1
Cc1ccc(C(=O)CSc2nc(N)c(C#N)c(-c3ccc(O)cc3)c2C#N)cc1 | . | -5 | . | . | . | .
O=C(Nc1ncc(Cc2ccccc2)s1)c1cccs1 | 25 | 4 | 38 | 8 | -8 | 0.9
COC(=O)COc1ccc(S(=O)(=O)NCc2ccncc2)cc1 | 0 | 9 | -20 | -14 | -21 | 1
SMILES | PostGolgi ctrl | HePTP inhibitor | Ecoli tolC | Ecoli WT expand | PostGolgi yeast | PLAP act
O=[N+]([O-])c1ccc2c(c1)C1C=CCC1C(c1ccc(Cl)cc1)N2 (stereo not drawn) | . | -4 | . | . | . | .
CN1CCN(S(=O)(=O)c2ccc(NC(=O)c3cccc(S(=O)(=O)N4CCCC4)c3)cc2)CC1 | 8 | 6 | 6 | 3 | -1 | 1.6
CCC1CC2CC(NC(C)=O)C1C2 (stereo not drawn) | 33* | . | . | -1 | 0 | 1.1
Cc1cccc(OCC(=O)N2CCCC2)c1 | . | 10 | . | . | . | .
Cn1c(=O)[nH]c(=O)c2c1nc(N1CCN(Cc3ccccc3)CC1)n2CCSc1ncccn1 | 3 | 5 | -7 | 10 | 3 | 1.3
O=C(Nc1ccc2c(c1)OCO2)C1COc2ccccc2O1 (stereo not drawn) | -1 | -4 | 14 | 9 | -11 | 0.8
CC(=O)Oc1ccc(C(=O)Nc2cccc(C(=O)O)c2)cc1 | . | 9 | . | . | . | .
Cc1cccc2cc(CN(Cc3nnnn3C3CCCCC3)C3CCCC3)c3nnnn3c12 | 86* | . | . | -10 | 97* | .
Cc1ccc(C(C)C)c(OCC(=O)Nc2ccc(OC(F)(F)F)cc2)c1 | . | 83* | . | . | . | .
Cn1cccc1CNC(=O)Nc1ccc(Cl)cc1 | 38* | -10 | 14 | 8 | 14 | 1
Nc1c(C(=O)NC2CCCCC2)nsc1C(=O)OCC(=O)NC1CCCCC1 | 31* | 2 | 15 | -11 | -8 | 1
O=C(/C=C\c1ccc(-c2cc(Cl)ccc2Cl)o1)c1ccccc1 | . | -2 | . | . | . | .
Cc1ccc(-c2nc(C3CCCN(S(=O)(=O)c4ccc(C(C)(C)C)cc4)C3)no2)cc1 (stereo not drawn) | -9 | . | . | -10 | -12 | 0.8
COC(=O)C1=C(C)N=c2s/c(=C/c3ccoc3)c(=O)n2C1c1ccccc1 (stereo not drawn) | 59* | -9 | 11 | -12 | 6 | 1
Cc1ccc(N=C(NO)c2nonc2N)cc1 | 41* | . | . | 9 | -3 | 1.3
CCOC(=O)C1Cn2c(nc3c(c2=O)C(C)(C)Cc2ccccc2-3)S1 (stereo not drawn) | 32* | 6 | 36 | -1 | 22 | 1.6
O=C(Nc1ncc(Cc2cccc(Cl)c2)s1)c1cccs1 | 47* | . | . | -17 | 1 | 0.9
O=C(c1ccccc1)N1CC(COc2ccccc2)OC(c2cccnc2)O1 (stereo not drawn) | 31* | -2 | 11 | -3 | 48* | 1.4
CCOC(=O)N1CCC(N(C(=O)Nc2ccc(Cl)c(Cl)c2)C(C)CC)CC1 (stereo not drawn) | 39* | 2 | 21 | -8 | 0 | 1.1
Cc1c(NC(=O)c2ccccc2NS(=O)(=O)c2ccc(F)cc2)c(=O)n(-c2ccccc2)n1C | -5 | 11 | 12 | -5 | -8 | 1.3
C=CCN1C(=O)/C(=C\c2ccc(-c3ccc(C)cc3Br)o2)C(=O)NC1=S | . | 102* | . | . | . | .
NC(=O)c1cc(NC(=O)COc2ccc(F)cc2)ccc1Cl | . | -2 | . | . | . | .
Cc1cc(C2N=C(N)Nc3nc4ccccc4n32)c(C)n1-c1ccccc1Cl (stereo not drawn) | 13 | 9 | 61* | 10 | 9 | .
Cc1ccc(/C=N/NC(=O)c2cc(C3CC3)[nH]n2)cc1 | . | -20 | . | . | . | .
CCOC(=O)c1c[nH]n(-c2nc(-c3ccccc3)cs2)c1=O | . | 3 | . | . | . | .
Cc1c(Cl)cccc1NC(=O)c1ccc(-n2ccnc2)nc1 | 34* | . | . | -4 | 2 | 1.1
Nc1c2c(nc3ccn(-c4ccccc4)c(=O)c13)CCCCC2 | 4 | 0 | 10 | 1 | 6 | 1.1
Cc1ccc(-c2csc3nnc(SCC(=O)Nc4cccc(C)n4)n23)cc1 | -6 | 5 | 22 | 7 | 35* | 1.4

Screening results: PubChem BioAssay, several laboratories
